In publication PMC7729281 (Biochemistry, 2020):
Values joined by “and” are separate entries in the source; they are usually repeats but may differ in a detail not shown here. Identical values can stand only once. Like-named read-outs stand apart in the source and are kept apart here.

What was measured:
[1] = test system: human platelets; experiment: Collagen-stimulated platelet aggregation; assay type: cell-based; conditions: 10 min incubation, collagen 0.25 μg/mL
In short: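 Washed human platelets were isolated by serial centrifugation and resuspended in Tyrode's buffer at 3 × 10^8/mL. They were preincubated with test compound (1–10 μM) for 10 min at 37 °C, then stimulated with 0.25 μg/mL collagen while stirring at 1100 rpm. Maximum aggregation was read as the light-transmittance change, mean ± SEM of 3–5 independent experiments. Comparison versus vehicle used one-way ANOVA with Dunnett's test.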

[2] = target: T1, h12-LOX (Homo sapiens, UniProt P18054); experiment: Allosteric modulation of 14S-HpDHA epoxidation by h12-LOX; assay type: biochemical; conditions: 1 μM 14S-HpDHA
T1 sequence (P18054 1-663): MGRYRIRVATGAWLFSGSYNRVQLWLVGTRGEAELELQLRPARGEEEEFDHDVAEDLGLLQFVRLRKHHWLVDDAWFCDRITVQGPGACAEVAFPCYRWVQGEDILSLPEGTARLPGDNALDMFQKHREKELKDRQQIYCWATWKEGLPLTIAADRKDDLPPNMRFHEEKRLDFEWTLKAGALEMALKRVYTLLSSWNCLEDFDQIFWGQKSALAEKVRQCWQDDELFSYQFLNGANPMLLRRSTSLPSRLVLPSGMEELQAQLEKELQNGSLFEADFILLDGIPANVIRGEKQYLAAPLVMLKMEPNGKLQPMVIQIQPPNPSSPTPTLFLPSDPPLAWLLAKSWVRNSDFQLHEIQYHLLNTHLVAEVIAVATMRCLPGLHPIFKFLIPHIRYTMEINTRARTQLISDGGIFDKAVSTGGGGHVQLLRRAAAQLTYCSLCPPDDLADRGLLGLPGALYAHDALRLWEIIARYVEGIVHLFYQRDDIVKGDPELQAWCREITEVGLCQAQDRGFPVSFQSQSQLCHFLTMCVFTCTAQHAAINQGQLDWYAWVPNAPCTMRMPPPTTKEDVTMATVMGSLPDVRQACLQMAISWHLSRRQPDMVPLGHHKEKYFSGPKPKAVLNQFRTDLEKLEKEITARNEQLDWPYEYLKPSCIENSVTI
In short: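 Recombinant human h15-LOX-1 (0.125 μM, 25 mM HEPES pH 7.5, 20 min) or h12-LOX (0.3 μM, pH 8.0, 1 h) reacted at room temperature with 1 μM 14S-HpDHA while oxylipin modulator was titrated (1–100 μM), or with 14S-HpDHA varied alone (1–50 μM). Products were reduced and analysed by LC-MS. Dehydration (epoxide) versus oxygenation product percentages were calculated, N = 3.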

[3] = target: T1, h12-LOX; experiment: Steady-state kinetics of h12-LOX
[4] = target: T2, h15-LOX-1 (Homo sapiens, UniProt P16050); experiment: Steady-state kinetics of h15-LOX-1; conditions: for fold difference of kcat/KM: h15-LOX-1, kcat/KM of enzyme with DHA set to 1 (Table 5)
T2 sequence (P16050 1-662): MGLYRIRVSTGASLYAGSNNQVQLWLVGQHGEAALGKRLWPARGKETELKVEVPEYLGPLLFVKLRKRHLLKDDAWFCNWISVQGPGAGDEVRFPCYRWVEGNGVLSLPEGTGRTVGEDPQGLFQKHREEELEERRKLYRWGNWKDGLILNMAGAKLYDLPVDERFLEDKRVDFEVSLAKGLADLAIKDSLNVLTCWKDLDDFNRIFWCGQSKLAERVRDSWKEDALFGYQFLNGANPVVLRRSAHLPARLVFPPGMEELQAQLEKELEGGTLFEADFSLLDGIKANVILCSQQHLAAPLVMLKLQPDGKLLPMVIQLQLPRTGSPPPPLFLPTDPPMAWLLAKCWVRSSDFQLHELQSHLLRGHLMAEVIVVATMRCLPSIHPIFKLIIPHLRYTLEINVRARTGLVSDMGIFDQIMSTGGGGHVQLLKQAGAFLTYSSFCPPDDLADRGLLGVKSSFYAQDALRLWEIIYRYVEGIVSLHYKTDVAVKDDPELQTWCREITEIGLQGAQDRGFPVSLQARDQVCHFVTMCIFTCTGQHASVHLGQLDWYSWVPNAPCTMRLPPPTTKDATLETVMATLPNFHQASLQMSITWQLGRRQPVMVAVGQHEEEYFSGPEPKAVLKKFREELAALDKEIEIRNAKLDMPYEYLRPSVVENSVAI

[5] = target: T2, h15-LOX-1; experiment: Product analysis of h15-LOX-1 reactions; assay type: biochemical
In short: (§1)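 h15-LOX-1 (0.125 μM, pH 7.5) or h12-LOX (0.300 μM, pH 8.0) was reacted in 25 mM HEPES at room temperature under ambient O2. Substrates were 10 μM DHA for 1 min (monitored at 234 nm) or 1 μM 14S-HpDHA for 20 min (h15-LOX-1) or 1 h (h12-LOX) (monitored at 270 nm). Reactions were quenched with acetic acid, spiked with d5-maresin-1, extracted into DCM and background-subtracted against a no-enzyme control. Split samples were run with or without trimethyl phosphite reduction. Products were identified by C18 LC-MS/MS (qTOF), N = 3.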

[6] = target: T2, h15-LOX-1; conditions: h15-LOX-1 with AA, obtained previously ref 22; cited from earlier work
[7] = test system: M2-polarized macrophages; conditions: M2-polarized macrophages challenged by inhibitor ref 44; cited from earlier work
[8] = target: T1, h12-LOX; experiment: Product analysis of h12-LOX reactions; assay type: biochemical
In short: as §1

[9] = substrate: CC/C=C\C/C=C\C/C=C\C/C=C\C/C=C\C/C=C\CCC(=O)O; experiment: purified protein, by the assay type
[10] = substrate: CCCCC/C=C\C/C=C\C/C=C\C/C=C\CCCC(=O)O; experiment: purified protein, by the assay type; conditions: other: h12-LOX + substrate, 25 mM HEPES pH 8.0, RT
[11] = h12-LOX + substrate, 25 mM HEPES pH 8.0, RT
[12] = h15-LOX-1 + substrate, 25 mM HEPES pH 7.5, RT
[13] = other: h15-LOX-1 + substrate, 25 mM HEPES pH 7.5, RT
[14] = other: h12-LOX + substrate, 25 mM HEPES pH 8.0, RT

## CC/C=C\C/C=C\C[C@H](O)/C=C/C=C\C=C\[C@@H](O)C/C=C\CCC(=O)O [7S,14S-EZE-diHDHA, 7S,14S-dihydroxy-4Z,8E,10Z,12E,16Z,19Z-docosahexaenoic acid]
[1]
  concentration required to completely inhibit platelet aggregation: 5 to 10 µM

## CCCCC/C=C\C[C@H](O)/C=C/C=C\C/C=C\CCCC(=O)O [12S-HETE, 12S-hydroxy-5Z,8Z,10E,14Z-eicosatetraenoic acid, reference compound]
[2]; titration of modulator
  allosteric effect on epoxidation: no allosteric effect

## CCCCC/C=C\C[C@H](O)/C=C/C=C\CCCCCCC(=O)O [12S-HETrE, 12S-hydroxy-8Z,10E,14Z-eicosatrienoic acid, reference compound]
[1]
  concentration required to completely inhibit platelet aggregation: 5 to 10 µM

## CC/C=C\C/C=C\C[C@H](O)/C=C/C=C\C/C=C\C/C=C\CCC(=O)O [14S-HDHA, 14S-hydroxy-4Z,7Z,10Z,12E,16Z,19Z-docosahexaenoic acid]
[3]; [11]
  Km: 210 ± 70 µM
  kcat: 0.17 ± 0.03 s⁻¹
[4]; [12]
  Km: 18 ± 4 µM
  kcat: 0.57 ± 0.01 s⁻¹
[4]
  fold difference of kcat/KM: −13

## CC/C=C\C/C=C\C[C@H](O)/C=C/C=C\C/C=C\CCCCCC(=O)O [14S-HDPAω-3, 14S-hydroxy-7Z,10Z,12E,16Z,19Z-docosapentaenoic acid]
[2]; titration with modulator, 72.0% at start
  epoxidation product at end of titration: 5.0%

## CCCCC/C=C\C/C=C\C/C=C\C/C=C\CCCC(=O)O [AA, arachidonic acid]
[5]; h15-LOX-1 + AA
  product profile: ω-9 oxylipin 12S-HETE / 12S-HpETE: 10%
[6]
  Km: 2.7 ± 0.3 µM
  kcat: 5.3 ± 0.4 s⁻¹

## O=C(Nc1ccc(F)cc1Cl)c1n[nH]c(Cl)c1Cl [BLX-3887]
[7]
  decrease of 14S-HDHA production: 45%
  decrease of maresin production: 70%

## CC/C=C\C/C=C\C/C=C\C/C=C\C/C=C\C/C=C\CCC(=O)O [DHA, docosahexaenoic acid]
[5]; h15-LOX-1 + 10 μM DHA, 1 min
  product profile: 11S-HpDHA (ω-12): 12% and 12 ± 1%
  product profile: 14S-HpDHA (ω-9): 40 ± 1%
  product profile: 17S-HpDHA (ω-6): 46% and 46 ± 1%
[8]; h12-LOX + 10 μM DHA, 1 min
  product profile: 11S-HpDHA (ω-12): 19% and 19 ± 3%
  product profile: 14S-HpDHA (ω-9): 81% and 81 ± 3%
  product profile: 17S-HpDHA (ω-6): <1.0%
[8]; substrate DHA
  14S-HpDHA product selectivity of h12-LOX greater than that of h15-LOX-1: 2 fold
[3]; h12-LOX + DHA, B.F. = kcat/KM * % product
  14S-HpDHA biosynthetic flux: 11
[3]; h12-LOX, kcat/KM of enzyme with DHA set to 1 (Table 5)
  fold difference of kcat/KM: 1.0
[3]; substrate DHA
  kcat/KM of h12-LOX greater than that of h15-LOX-1: 39 fold
[4]; h15-LOX-1 + DHA
  fold difference of 14S-HpDHA biosynthetic flux: 1.0
[4]; h15-LOX-1 + DHA, B.F. = kcat/KM * % product
  14S-HpDHA biosynthetic flux: 0.14
[4]
  fold difference of kcat/KM: 1.0

## CC/C=C\C/C=C\C[C@H](O)\C=C/C=C/C=C/[C@H](O)C/C=C\CCC(=O)O [MaR-1, 7R,14S-dihydroxy-4Z,8E,10E,12Z,16Z,19Z-docosahexaenoic acid, reference compound]
[1]
  concentration required to completely inhibit platelet aggregation: 5 to 10 µM

B1: h15-LOX-1 (Homo sapiens) (protein)
chain: MGLYRIRVSTGASLYAGSNNQVQLWLVGQHGEAALGKRLWPARGKETELKVEVPEYLGPLLFVKLRKRHLLKDDAWFCNWISVQGPGAGDEVRFPCYRWVEGNGVLSLPEGTGRTVGEDPQGLFQKHREEELEERRKLYRWGNWKDGLILNMAGAKLYDLPVDERFLEDKRVDFEVSLAKGLADLAIKDSLNVLTCWKDLDDFNRIFWCGQSKLAERVRDSWKEDALFGYQFLNGANPVVLRRSAHLPARLVFPPGMEELQAQLEKELEGGTLFEADFSLLDGIKANVILCSQQHLAAPLVMLKLQPDGKLLPMVIQLQLPRTGSPPPPLFLPTDPPMAWLLAKCWVRSSDFQLHELQSHLLRGHLMAEVIVVATMRCLPSIHPIFKLIIPHLRYTLEINVRARTGLVSDMGIFDQIMSTGGGGHVQLLKQAGAFLTYSSFCPPDDLADRGLLGVKSSFYAQDALRLWEIIYRYVEGIVSLHYKTDVAVKDDPELQTWCREITEIGLQGAQDRGFPVSLQARDQVCHFVTMCIFTCTGQHASVHLGQLDWYSWVPNAPCTMRLPPPTTKDATLETVMATLPNFHQASLQMSITWQLGRRQPVMVAVGQHEEEYFSGPEPKAVLKKFREELAALDKEIEIRNAKLDMPYEYLRPSVVENSVAI
[9]; [13]
  Km: 6.7 ± 3 µM
  kcat: 2.4 ± 0.6 s⁻¹
  kcat/Km: 360000 ± 100000 M⁻¹ s⁻¹

B2: h12-LOX (Homo sapiens) (protein)
chain: MGRYRIRVATGAWLFSGSYNRVQLWLVGTRGEAELELQLRPARGEEEEFDHDVAEDLGLLQFVRLRKHHWLVDDAWFCDRITVQGPGACAEVAFPCYRWVQGEDILSLPEGTARLPGDNALDMFQKHREKELKDRQQIYCWATWKEGLPLTIAADRKDDLPPNMRFHEEKRLDFEWTLKAGALEMALKRVYTLLSSWNCLEDFDQIFWGQKSALAEKVRQCWQDDELFSYQFLNGANPMLLRRSTSLPSRLVLPSGMEELQAQLEKELQNGSLFEADFILLDGIPANVIRGEKQYLAAPLVMLKMEPNGKLQPMVIQIQPPNPSSPTPTLFLPSDPPLAWLLAKSWVRNSDFQLHEIQYHLLNTHLVAEVIAVATMRCLPGLHPIFKFLIPHIRYTMEINTRARTQLISDGGIFDKAVSTGGGGHVQLLRRAAAQLTYCSLCPPDDLADRGLLGLPGALYAHDALRLWEIIARYVEGIVHLFYQRDDIVKGDPELQAWCREITEVGLCQAQDRGFPVSFQSQSQLCHFLTMCVFTCTAQHAAINQGQLDWYAWVPNAPCTMRMPPPTTKEDVTMATVMGSLPDVRQACLQMAISWHLSRRQPDMVPLGHHKEKYFSGPKPKAVLNQFRTDLEKLEKEITARNEQLDWPYEYLKPSCIENSVTI
[9]; [14]
  Km: 0.90 ± 0.06 µM
  kcat: 13 ± 0.2 s⁻¹
  kcat/Km: 1.4e+07 ± 800000 M⁻¹ s⁻¹
[10]
  Km: 0.95 ± 0.1 µM
  kcat: 18 ± 0.8 s⁻¹
  kcat/Km: 1.9e+07 ± 2e+06 M⁻¹ s⁻¹
